Source: PubChem BioAssay (several laboratories)
Sampled rows, rich in hits. Any-hit rate of the full collection: about 2.5%.
Granule exo inh = lytic granule exocytosis inhibition; TALL-104 LAMP-1 surface exposure, flow cytometry; cells stimulated with thapsigargin and PMA; inhibition, % at 10 µM; hit rate 0.66% among 360,000; AID 651702;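 active = inhibition above about 55%, limit read from the data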
sPLA2-III inh = Blocks human group III sPLA2 activity; Q9NZ20; QFRET BODIPY PC-A2 liposome hydrolysis, fluorescence; inhibition, % at 12.2 µM; hit rate 0.56% among 370,000; AID 743126;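 active = inhibition above mean plus 3 SD of compounds lying within the high and low control bounds, cut at about 19% in these data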;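 also: 0% = median of test compound wells and 100% = no enzyme DMSO wells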
NTR1 agonist = agonists of human neurotensin receptor NTR1. NTR1-U2OS beta-arrestin-GFP spot imaging, agonist mode. hit rate 0.17% among 330,000. P30989. activation, % at 20 µM;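 active = activation at or above 40% of the spot to cytoplasm intensity ratio, with at least 20 cells analyzed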;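 also: 0% = DMSO without peptide and 100% = 100 nM NTR1 peptide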
Target sequence (P30989 whole entry, looked up): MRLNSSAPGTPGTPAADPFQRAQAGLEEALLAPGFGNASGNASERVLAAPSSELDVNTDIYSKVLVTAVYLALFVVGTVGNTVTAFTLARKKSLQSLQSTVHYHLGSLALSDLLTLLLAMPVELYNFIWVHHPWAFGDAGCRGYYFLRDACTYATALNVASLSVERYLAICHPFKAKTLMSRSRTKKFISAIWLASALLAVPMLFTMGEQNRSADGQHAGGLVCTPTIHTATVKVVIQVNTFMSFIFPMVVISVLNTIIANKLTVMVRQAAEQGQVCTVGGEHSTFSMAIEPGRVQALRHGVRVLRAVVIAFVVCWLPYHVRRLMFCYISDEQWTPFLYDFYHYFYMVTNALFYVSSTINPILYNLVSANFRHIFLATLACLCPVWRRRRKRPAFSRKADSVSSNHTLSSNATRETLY
MC4R antag cAMP = blocks human MC4R cAMP signaling; P32245; MC4R-expressing cells, MTII-stimulated cAMP, LANCE TR-FRET; inhibition, % at 6.5 µM; hit rate 0.48% among 360,000;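 active = inhibition above its plate's cutoff, the mean of tested wells on that plate plus 3 SD, cut at about 29% in these data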;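 also: 0% = Melanotan II alone and 100% = Melanotan II plus saturating MCL0020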
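material = U2OS cells stably expressing human melanocortin 4 receptor (MC4R) | also added = Melanotan II challenge | dosing = single nominal compound dose of 6.5 µM | detection = TR-FRET with Eu-cAMP and labeled anti-cAMP, 671 nm | replication = singlicate | timing = compound 30 min, challenge 1 h, detection 1 h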
A1 inh = inhibitors of the anti-apoptotic protein A1, read as caspase activation; MEF A1-2A-BIM cells, Caspase-Glo 3/7 luminescence, 3 h; percent of clofoctol response, vehicle zero; caspase activation, % (no concentration beside the values); hit rate 0.066% among 330,000;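 active = over half of replicate activation scores above 10%, or exactly half above 10 with the replicate mean above 10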
MC4R ag barr = agonists of human melanocortin 4 receptor (MC4R) beta-arrestin; U2OS MC4R beta-arrestin complementation, luminescence; percent of melanotan II response, DMSO zero; activation, % at 8.9 µM; P32245; hit rate 0.98% among 360,000; AID 540308;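 active = activation above a per-plate cutoff, the mean activation of sample wells on that plate plus 3 SD, cut at about 8% in these data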
MC4R barr ag = human MC4R beta-arrestin agonism confirmation; shares compounds with MC4R ag barr; U2OS MC4R beta-arrestin recruitment, luminescence; scaled DMSO 0%, Melanotan II 100%; activation, % at 8.9 µM; hit rate 31% among 2,400;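 active = mean activation across replicates above the hit cutoff set in the earlier primary screen, cut at about 8% in these data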
MOR DOR agonist = activates mu-delta opioid heterodimer, MC4R agonist counter-screen | U2OS PathHunter beta-arrestin, beta-gal luminescence; percent of deltorphin B response, DMSO zero | shares compounds with MC4R ag barr | hit rate 5.8% among 2,400 | activation, % at 9.2 µM | AID 602194;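 active = mean activation across replicates exceeds the hit threshold derived in the earlier primary screen, cut at about 18% in these data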;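 also: 100% = deltorphin B at 0.9 µM final and 0% = DMSO alone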
Active calls of the source: *; / = not tested or not shown.

SMILES	Granule exo inh	sPLA2-III inh	NTR1 agonist	MC4R antag cAMP	A1 inh	MC4R ag barr	MC4R barr ag	MOR DOR agonist
O=C(NC(=S)Nc1ccccc1N1CCOCC1)c1ccc([N+](=O)[O-])cc1	0.2	17.2	3.4	6.5	0.8	-0.4	/	/
CCCCCOc1ccc(C(=O)CCC(=O)NC(C)c2ccc(S(N)(=O)=O)cc2)cc1 (stereo not given)	0.9	-25.4	0.3	9.6	0.6	-0.1	/	/
Cc1cccc(OCC(=O)Nc2ccc3c4c(cccc24)CC3)c1C	-5.7	-5.2	-1.4	-0.7	1.1	30.7*	2.5	4.0
CCCCc1ccc(NS(=O)(=O)c2cccs2)cc1	-1.0	-13.5	6.8	15.0	0.2	17.4*	8.5*	6.8
Cc1ccc(OCCn2c(C)c(/C=N/n3cnnc3)c3ccccc32)cc1	1.8	-18.9	3.2	-1.5	0.4	16.4*	4.1	5.8
Cc1occc1C(=O)N(C)CC1CCCN(CCc2ccc(Cl)cc2)C1 (stereo not given)	5.1	-3.8	/	3.8	/	-0.4	/	/
CCCCCCCNC(=O)C1(CC2CC(c3ccc(Cl)cc3)=NO2)CCNCC1 (stereo not given)	3.5	-0.6	4.4	8.1	0.2	9.7*	24.4*	14.9
Cc1ccc(S(=O)(=O)N2C[C@@H](C)[C@]3(C2)[C@H](O)[C@H](OC(=O)Nc2cccs2)C[C@H]2C(=O)N(c4ccccc4)C(=O)[C@H]23)cc1	2.1	-31.3	/	12.0	/	-2.0	/	/
CC(C)(C)c1ccccc1NC(=O)Nc1nc(C(N)Cc2ccc(F)cc2)cs1 (stereo not given)	17.8	6.1	/	6.7	/	10.8*	8.0	13.3
O=C(CCn1cnc2ccccc2c1=O)Nc1nc(-c2ccc(Br)cc2)cs1	0.4	4.4	3.7	19.9	2.8	10.8*	5.8	35.0*
Cc1ccc(N2CC(C(=O)Nc3ccc(S(=O)(=O)N4CCOCC4)cc3)CC2=O)cc1 (stereo not given)	-2.4	-12.6	0.3	10.4	0.4	-0.8	/	/
CC(=O)OC1CC(C)N(C(=O)c2ccccc2)c2ccc(C)cc21 (stereo not given)	-2.6	3.0	6.3	-4.7	1.3	-0.5	/	/
C[C@H](CO)N1C[C@H](C)[C@@H](CN(C)Cc2ccccc2)OCCCC[C@H](C)Oc2ccc(N(C)C)cc2C1=O	-1.9	16.9	/	4.4	/	-0.6	/	/
CC(=O)CC[C@@H]1CC[C@]2(CCCN(C(=O)c3ccno3)C2)O1	/	4.4	/	/	/	/	/	/
CCOC(=O)c1sc(NC(=O)c2ccc(S(=O)(=O)N3CCCCC3)cc2)nc1-c1ccccc1	0.7	1.7	4.5	-2.1	0.7	-0.6	/	/
Cc1cccc(-n2ncc3c(N4CCCC4)ncnc32)c1	-0.3	5.6	5.1	3.6	-7.9	-1.5	/	/
CCOC(=O)c1sc2ccccc2c1OC(=O)c1ccc(C)cc1	1.9	/	-3.1	5.3	0.4	14.0*	7.2	8.4
CCOC(=O)Cn1c(=NC(=O)c2nc3ccccc3s2)sc2cc(S(N)(=O)=O)ccc21	-10.0	-0.5	28.9	28.3	0.2	11.5*	1.2	2.9
CCCCOCCCNC(=O)C[C@H]1C[C@@]2(C(=O)OC)C(=C[C@H](C3CCCC3)O[C@@H]2C)N(CCc2ccc(OC)c(OC)c2)C1=O	/	-6.8	/	/	/	/	/	/
O=C(NC(c1ccc(Cl)cc1)c1ccccn1)C1CCN(CCOc2ccc(Cl)cc2Cl)CC1 (stereo not given)	19.2	-21.3	/	8.2	/	18.4*	24.0*	15.4
O=C(Nc1nc(-c2ccc(Br)cc2)cs1)c1cccnc1	0.6	2.7	0.3	2.0	0.0	-0.2	/	/
Cc1ccccc1OCC(=O)N/N=C/c1cn(Cc2ccccc2)c2ccccc12	-6.1	2.9	5.4	-15.2	0.3	33.0*	12.1*	4.5
COCCNC(=S)N/N=C/c1ccc(-c2ccc([N+](=O)[O-])cc2)o1	2.7	3.6	35.0	-5.0	0.5	11.4*	-0.2	6.1
COc1ccc2nc(NC(=O)c3ccc(-n4nc(C)cc4C)cc3)sc2c1	-0.2	1.4	9.4	-1.6	0.0	19.9*	-2.9	7.8
CCc1nnc(NC(=O)CSc2ncnc3scc(-c4ccc(C)cc4)c23)s1	3.3	2.3	6.8	12.5	1.2	11.4*	13.6*	4.0
SMILES	Granule exo inh	sPLA2-III inh	NTR1 agonist	MC4R antag cAMP	A1 inh	MC4R ag barr	MC4R barr ag	MOR DOR agonist
Cc1cccc(NC(=O)c2sc3nc(-c4ccc(F)cc4)cn3c2C)n1	1.3	-3.4	2.8	13.9	0.2	11.6*	7.1	5.1
O=Cc1coc([B-](F)(F)F)c1	/	9.1	/	/	/	/	/	/
Cc1ccc(-c2csc3ncnc(SCC(N)=O)c23)cc1	3.4	15.4	-0.3	-1.5	0.0	-2.5	/	/
CCOC(=O)C1=C(Cc2ccc(C)cc2)C(=O)c2ccccc2C1=O	/	0.3	1.7	/	0.3	/	/	/
Cn1c(C(=O)NC2CC2)cc2c(=O)n(C)c3ccccc3c21	-2.3	4.7	0.5	6.7	-1.3	-1.1	/	/
O=S1(=O)c2ccc(N3CCCC3)cc2Oc2ccccc2CN1Cc1cn(Cc2ccc(Cl)cc2)nn1	/	5.7	/	/	/	/	/	/
Cc1ccc(C(=O)N/C(=C\c2ccco2)C(=O)NCCCN2CCOCC2)cc1C	26.3	3.2	0.2	-1.2	-0.4	-1.4	/	/
O=C1C2=C(NC(=S)NC2c2ccc(Cl)cc2)NC(c2ccc(Cl)cc2)N1c1ccc(Cl)cc1 (stereo not given)	16.9	12.0	7.2	8.8	0.6	18.8*	29.2*	9.2
COC(=O)c1cc2ccccc2c(-c2c(O)ccc3ccccc23)c1O	-0.9	-11.8	23.2	-17.3	2.0	17.3*	13.0*	10.5
O=C(Nc1ccc(F)cc1)c1sc2cc(C(F)(F)F)cnc2c1-c1cccs1	-2.4	-5.0	2.0	0.7	0.2	11.0*	6.1	5.7
NC(=O)SCC(=O)Nc1ccc(Cl)c(Cl)c1	3.3	0.1	0.2	4.2	2.1	-0.3	/	/
C=CCN(CC#Cc1ccccc1)CC=C	/	1.1	/	/	/	/	/	/
COc1ccc(OC)c(NC(=O)O[C@@H]2CC[C@@]34CCCN3C(=O)CCC[C@H]4C2)c1	/	6.7	/	/	/	/	/	/
COc1ccc(CNC(=O)[C@@H](Cc2ccccc2)NC(=O)[C@H]2O[C@@H](n3ccc(=O)[nH]c3=O)[C@H](O)[C@@H]2O)cc1	/	2.2	/	/	/	/	/	/
CC(=O)COc1cc2c(-c3cc4ccccc4o3)cc(=O)oc2cc1C	11.0	2.9	13.8	-9.2	0.0	25.5*	1.0	0.6
COc1ccc(/C=C2/N=C(SCC(=O)Nc3cc(C)on3)N(c3ccccc3)C2=O)cc1	-6.2	-3.5	/	-7.2	0.8	10.5*	4.5	4.6
